Results on one molecule are retold here after paper PMC3334839 (The Journal of Neuroscience, 2012).

Numbering of substitutions follows the chain as printed.

Common to all, as to format: cell-based
One assay concerns the target α1β1 GlyRs (Homo sapiens, UniProt P23415).
The target in assay [1] is T1, S296A mutant human α1 GlyR (Homo sapiens, UniProt P23415, S324A).
T1 sequence (P23415 29-457 S324A): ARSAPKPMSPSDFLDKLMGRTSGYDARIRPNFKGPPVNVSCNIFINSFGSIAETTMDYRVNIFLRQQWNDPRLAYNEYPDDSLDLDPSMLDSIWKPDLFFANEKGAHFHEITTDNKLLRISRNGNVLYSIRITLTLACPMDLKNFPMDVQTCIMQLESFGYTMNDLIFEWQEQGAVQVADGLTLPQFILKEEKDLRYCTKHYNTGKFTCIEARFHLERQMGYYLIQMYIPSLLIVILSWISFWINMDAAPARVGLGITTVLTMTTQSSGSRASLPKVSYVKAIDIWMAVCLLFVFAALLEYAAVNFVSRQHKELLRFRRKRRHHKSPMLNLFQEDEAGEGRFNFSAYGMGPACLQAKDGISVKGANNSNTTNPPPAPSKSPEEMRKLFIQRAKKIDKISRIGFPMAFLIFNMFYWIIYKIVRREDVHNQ
Kind of assay: cell-based. As to conditions: S296A α1.

Another assay addresses T2, S307A mutant rat α3 GlyR (Rattus norvegicus, UniProt P24524, S329A).
T2 sequence (P24524 34-464 S329A): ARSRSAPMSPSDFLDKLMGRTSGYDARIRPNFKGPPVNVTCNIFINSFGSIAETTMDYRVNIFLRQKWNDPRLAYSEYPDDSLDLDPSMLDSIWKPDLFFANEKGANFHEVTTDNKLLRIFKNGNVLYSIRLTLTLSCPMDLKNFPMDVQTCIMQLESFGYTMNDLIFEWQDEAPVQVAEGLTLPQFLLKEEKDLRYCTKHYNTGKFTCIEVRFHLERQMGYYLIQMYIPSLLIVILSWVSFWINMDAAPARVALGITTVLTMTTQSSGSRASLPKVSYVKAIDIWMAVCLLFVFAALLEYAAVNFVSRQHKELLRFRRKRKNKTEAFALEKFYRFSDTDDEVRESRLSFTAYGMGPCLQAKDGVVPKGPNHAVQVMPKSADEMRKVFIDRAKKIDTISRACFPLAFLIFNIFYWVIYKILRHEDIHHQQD
In words: Whole-cell patch-clamp of IGly in HEK-293 cells expressing S307A mutant α3 GlyRs. As to conditions: 10 μM AEA, 5 min sustained, EC2 Gly (100 μM).

For a further assay, the target named is T3, A303S mutant rat α2 GlyR (Rattus norvegicus, UniProt P22771, A330S).
T3 sequence (P22771 28-452 A330S): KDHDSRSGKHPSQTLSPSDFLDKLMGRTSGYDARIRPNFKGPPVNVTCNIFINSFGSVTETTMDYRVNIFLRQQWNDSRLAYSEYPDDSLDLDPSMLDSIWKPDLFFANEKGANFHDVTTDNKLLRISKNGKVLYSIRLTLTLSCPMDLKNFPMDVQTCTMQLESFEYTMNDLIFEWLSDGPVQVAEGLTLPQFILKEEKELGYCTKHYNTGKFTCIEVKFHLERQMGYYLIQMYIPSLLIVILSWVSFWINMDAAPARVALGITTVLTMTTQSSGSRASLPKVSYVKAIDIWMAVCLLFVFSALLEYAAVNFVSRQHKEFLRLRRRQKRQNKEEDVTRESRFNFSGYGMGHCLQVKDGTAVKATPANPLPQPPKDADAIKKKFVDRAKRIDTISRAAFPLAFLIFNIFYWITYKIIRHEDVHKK
Kind of assay: Whole-cell patch-clamp of IGly in HEK-293 cells expressing A303S mutant α2 GlyRs. As to conditions: 10 μM AEA, 5 min sustained, EC2 Gly (20 μM). (The patch-clamp technique gives a direct electrical read-out from membranes.)

Assay [2] has as its target T4, G254A mutant human α1 GlyR (Homo sapiens, UniProt P23415, G282A).
T4 sequence (P23415 29-457 G282A): T1 sequence (P23415 29-457 S324A) with G254A, A296S
Kind of assay: Whole-cell patch-clamp of IGly in HEK-293 cells expressing G254A mutant α1 GlyRs. As to conditions: AEA 5 min sustained incubation.

Assay [3] deals with T5, S296A mutant human 5-HT3A receptor (Homo sapiens, UniProt P46098, S319A).
T5 sequence (P46098 24-478 S319A): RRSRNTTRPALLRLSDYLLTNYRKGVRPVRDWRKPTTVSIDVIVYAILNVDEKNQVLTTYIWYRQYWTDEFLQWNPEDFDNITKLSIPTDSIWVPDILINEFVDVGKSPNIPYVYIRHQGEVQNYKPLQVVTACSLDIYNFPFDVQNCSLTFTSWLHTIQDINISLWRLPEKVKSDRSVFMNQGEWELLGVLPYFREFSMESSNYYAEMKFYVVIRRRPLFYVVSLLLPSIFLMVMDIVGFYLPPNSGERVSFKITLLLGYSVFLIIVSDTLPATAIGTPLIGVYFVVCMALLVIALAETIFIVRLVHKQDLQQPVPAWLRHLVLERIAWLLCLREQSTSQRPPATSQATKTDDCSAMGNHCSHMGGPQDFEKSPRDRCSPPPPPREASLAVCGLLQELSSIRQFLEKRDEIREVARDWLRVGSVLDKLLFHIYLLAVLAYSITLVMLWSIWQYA
As to conditions: 0.1 μM AEA, vs wild-type. An outline of the steps: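 Human 5-HT3A receptors (wild-type or point mutant made by site-directed mutagenesis) transfected into HEK-293 cells. Cells recorded 2 d later, trypsin/EDTA-treated 2 h before, lifted, superfused with HEPES-buffered saline (pH 7.4). Whole-cell, CsCl pipette, −60 mV, 20–22°C. 5-HT 30 μM pulses before, during and after continuous 5 min test compound (0.1 μM) incubation; 5–7 cells, mean ± SE.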

Sequence of α1β1 GlyRs (P23415 29-457): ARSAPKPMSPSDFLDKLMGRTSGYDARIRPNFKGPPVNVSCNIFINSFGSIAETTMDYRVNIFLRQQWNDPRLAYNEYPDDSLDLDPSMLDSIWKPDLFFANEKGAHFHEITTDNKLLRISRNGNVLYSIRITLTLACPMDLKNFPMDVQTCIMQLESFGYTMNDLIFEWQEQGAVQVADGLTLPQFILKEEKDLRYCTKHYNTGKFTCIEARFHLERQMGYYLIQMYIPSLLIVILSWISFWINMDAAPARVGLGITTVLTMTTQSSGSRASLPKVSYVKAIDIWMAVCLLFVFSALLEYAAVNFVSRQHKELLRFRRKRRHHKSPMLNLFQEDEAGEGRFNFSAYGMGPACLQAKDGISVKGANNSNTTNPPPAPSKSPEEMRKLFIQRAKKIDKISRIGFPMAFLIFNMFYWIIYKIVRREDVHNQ
Sequence of α1β1 GlyRs (P48167 23-497 partner): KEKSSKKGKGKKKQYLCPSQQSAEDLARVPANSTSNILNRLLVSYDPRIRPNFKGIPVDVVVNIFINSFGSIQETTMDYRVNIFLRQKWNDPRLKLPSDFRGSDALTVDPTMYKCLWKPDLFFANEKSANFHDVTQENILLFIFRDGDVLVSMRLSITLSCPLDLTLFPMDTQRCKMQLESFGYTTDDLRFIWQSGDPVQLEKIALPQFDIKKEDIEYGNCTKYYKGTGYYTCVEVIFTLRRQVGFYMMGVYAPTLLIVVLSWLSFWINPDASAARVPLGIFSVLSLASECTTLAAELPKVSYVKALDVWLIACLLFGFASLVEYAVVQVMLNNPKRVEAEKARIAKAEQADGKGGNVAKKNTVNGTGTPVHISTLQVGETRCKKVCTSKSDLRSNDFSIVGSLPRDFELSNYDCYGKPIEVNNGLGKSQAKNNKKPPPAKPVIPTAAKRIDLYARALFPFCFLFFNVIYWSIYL

For the molecule `CCCCC/C=C\C/C=C\C/C=C\C/C=C\CCCC(=O)NCCO` [AEA, anandamide], at α1β1 GlyRs (1 μM AEA sustained application, α1β1 heteromeric), the “time to maximal potentiation of IGly” value turned out to be 5 min. In addition, on α1β1 GlyRs (1 μM AEA, 5 min sustained application, EC2 Gly, α1β1 (Fig. 1C)), the “average percentage potentiation of IGly” value was found to be 85 ± 12%. Moreover, in assay [1] (10 μM AEA simultaneously applied only with Gly), the “AEA-induced potentiation of IGly, simultaneous application” value was 99 ± 20%. The “AEA-induced potentiation of IGly” value in assay [1] (10 μM AEA, 5 min sustained, EC2 Gly (10 μM)) is reported as 131 ± 41%; at S307A mutant rat α3 GlyR it was 249 ± 48%; at A303S mutant rat α2 GlyR it was 580 ± 110%; in assay [2], 597 ± 77%. For the same molecule, the “effect of S296A mutation on AEA-induced inhibition of 5-HT-activated current” value in assay [3] was “did not significantly alter”.
